Compound activity: PubChem BioAssay, several laboratories
Bfl-1 A1 inh = inhibitors of the anti-apoptotic protein A1, read as caspase activation; MEF A1-2A-BIM cells, Caspase-Glo 3/7 luminescence, 3 h; percent of clofoctol response, vehicle zero; caspase activation, % (no concentration beside the values); 330,000 compounds, 0.066% hits;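 active = over half of replicate activation scores above 10%, or exactly half above 10 with the replicate mean above 10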
HDAC3 inh = blocks human histone deacetylase 3. O15379. recombinant HDAC3, fluorogenic peptide/trypsin coupled, fluorescence. inhibition, % at 8.3 µM. 320,000 compounds, 0.15% hits. AID 2718; in the data active = inhibition above about 26%, passing the limit was not always enough
AI-2 QS modul = modulates the Vibrio harveyi AI-2 quorum sensing system; Vibrio harveyi JMH597 AI-2 luminescence/OD600 ratio, 9 h; hits give low values; strain lacks LuxN and CqsS sensors; 0 = neutral-control median; activity change, % at 7.5 µM; 300,000 compounds, 0.4% hits; in the data active = activity change below about -75%, passing the limit was not always enough;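 note: luminescence divided by OD600 gain over 9 h not by final OD600 alone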
LANA-H2A inh = blocks KSHV LANA binding to histone H2A/H2B; Q9QR71; cell-free LANA-H2A/H2B peptide, fluorescence polarization; inhibition, % (no concentration beside the values); 320,000 compounds, 0.6% hits; AID 2629; in the data active = inhibition mostly above about 10%, no sharp cut-off; inactive = mostly below about 6.7%
HKDC1 inh = blocks human hexokinase HKDC1 activity; recombinant HKDC1, G6PDH/diaphorase resazurin coupled fluorescence; inhibition, % at 20 µM; 340,000 compounds, 0.16% hits; AID 493160;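 active = inhibition above about 35% when tested at 20 µM, limit read from the data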;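 note: plate controls were DMSO wells with enzyme for no effect and DMSO wells lacking enzyme for full effect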
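System: Recombinant HKDC1 hexokinase | Amount: HKDC1 at 5 µg/mL | Reagent: Glucose with 1 mM ATP | Doses: Single 20 µM dose | Incubation: Reaction time 90 min, room temperature, protected from light | Signal: Coupled resazurin fluorescence, excitation 525 nm, emission 613 nm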
ATG4B inhibitor = ATG4B (human) cysteine protease inhibition; inhibition, % at 8.33 µM; AID 504462; 340,000 compounds, 0.51% hits; ATG4B cleavage of LC3-PLA2, NBD-HPC fluorescence, 1 h; Q9Y4P1; in the data active = inhibition above about 40%
ATG4B conf = ATG4B (human) inhibition, single-dose confirmed. inhibition, % at 8.33 µM. shares compounds with ATG4B inhibitor. ATG4B protease fluorescent substrate cleavage assay. 320 compounds, 92% hits; in the data active = inhibition above about 39%
PLA2 counter = inhibits human PLA2, flagging false ATG4B inhibitors | shares compounds with ATG4B inhibitor | purified PLA2, NBD-C6-HPC fluorescence, 45 min | 1,600 compounds, 66% hits | inhibition, % at 8.33 µM | AID 588402; in the data active = inhibition above about 50%
Target sequence (P04054 whole entry, looked up): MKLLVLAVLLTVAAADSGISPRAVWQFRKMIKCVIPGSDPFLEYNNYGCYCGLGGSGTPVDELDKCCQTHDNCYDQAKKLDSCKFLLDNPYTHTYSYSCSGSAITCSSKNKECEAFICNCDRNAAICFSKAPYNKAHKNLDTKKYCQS
* marks the source's active call; other numbers are inactive results; . = no result given. In the library only some 1.8% were active in any assay of this set; here they are far more common.

SMILES | Bfl-1 A1 inh | HDAC3 inh | AI-2 QS modul | LANA-H2A inh | HKDC1 inh | ATG4B inhibitor | PLA2 counter | others
COc1ccc(-c2coc3cc(OC(C)=O)ccc3c2=S)cc1 | . | . | . | . | -21 | -2 | .
CC(OC(=O)c1cccc(-n2cnnn2)c1)C(=O)Nc1ccc(F)c(F)c1F (stereo not given) | . | . | . | . | -9 | -3 | .
COc1ccc(-c2[nH]nc3c2C(c2ccc(OC(=O)N4CCOCC4)cc2)C(C#N)=C(N)O3)cc1 (stereo not given) | 0 | -5 | . | 1 | -2 | 42* | 44 | ATG4B conf=76*
Cn1cccc1-c1cc(C(=O)N/N=C/c2ccccc2Cl)[nH]n1 | 1 | 10 | 18 | -2 | 1 | 32 | .
CCOC(=O)C(C(C)=O)C(c1ccc(OC)cc1)C(C(C)=O)C(=O)OCC (stereo not given) | -1 | 8 | 24 | -5 | -5 | -2 | .
O=C(COC(=O)c1ccc(O)cc1O)N=c1sccn1Cc1ccccc1Cl | 0 | 1 | 43 | 0 | 6 | 43* | 57*
O=C(NCCc1ccccc1Cl)c1cc(COc2ccc(F)cc2F)on1 | 0 | 10 | 15 | 3 | 0 | 46* | 55*
CC(C)C(=O)N[C@H]1CCC2C3CC=C4C[C@@H](O)CC[C@]4(C)C3CC[C@@]21C (stereo not given in full) | 1 | 0 | . | 4 | -5 | -3 | .
O=C1C(=C(c2ccccc2)c2ccccc2)Nc2ccccc21 | -1 | 12 | 15 | 3 | 11 | 43* | 50*
COc1ccc(CN2CC(=O)N(c3cccc(Cl)c3)C2=S)cc1OC | 0 | -1 | 2 | -7 | -3 | 2 | .
Cc1oc(-c2ccccc2Cl)nc1CS(=O)CC(=O)NCc1ccccc1Cl (stereo not given) | 1 | -3 | 8 | 5 | -7 | 46* | 47 | ATG4B conf=60*
CCOC(=O)c1ccc(/C=C2/C=C(c3ccccc3)N(c3ccc(Cl)c(C(=O)O)c3)C2=O)cc1 | 0 | 8 | 7 | 0 | 20 | 56* | 41 | ATG4B conf=77*
Cc1ccc(N2C(=O)CN(Cc3sccc3C)C2=S)cc1C | 1 | . | 18 | . | -5 | 95* | 94*
Cn1c(N)nc2nc[nH]c2c1=S | . | . | . | . | -8 | 7 | .
O=S1(=O)CCOCCN1Cc1ccccc1 | 0 | 1 | 5 | 0 | -4 | -5 | .
COc1ccc(NC(=O)CN(C)C(=O)c2cccc(S(=O)(=O)Nc3ccc(OC)cc3)c2)cc1 | 0 | 1 | 7 | 4 | -4 | -3 | .
c1coc(CN2CNc3nc4ccccc4n3C2)c1 | 0 | 3 | -14 | -2 | 6 | -6 | .
O=Cc1cccc(OCc2cccc3ccccc23)c1 | 1 | 1 | -2 | -5 | 1 | 61* | 73*
CCCCC(=O)N/N=C/c1ccc(-c2ccc([N+](=O)[O-])cc2)o1 | 0 | -5 | 15 | 3 | 0 | -3 | .
CC(Sc1ncccn1)C(=O)NNC(=O)c1cccc(Cl)c1 (stereo not given) | 1 | -7 | . | 2 | 1 | -2 | .
Nc1c(C(=O)Nc2ccccc2F)sc2nc(-c3ccco3)ccc12 | 2 | -5 | 13 | -2 | 1 | 47* | 3
Cc1ccccc1C(=O)Nc1ccc(O)c2c(=O)cc(-c3ccccc3Cl)oc12 | 0 | 3 | 19 | -6 | -5 | 1 | .
O=C(CC1S/C(=N/N=C/c2cccs2)NC1=O)Nc1ccc(Cl)c(Cl)c1 (stereo not given) | 0 | . | 4 | . | -1 | 61* | 12 | ATG4B conf=59*
Cc1ccc(S(=O)(=O)/C(C#N)=C/c2c(N3CCN(C)CC3)nc3c(C)cccn3c2=O)cc1 | 0 | . | 5 | . | -4 | 50* | 59*
